Reference: publication PMC8416640 (Biochemistry and Biophysics Reports, 2021)

Legend:
ccT2R202-1 = format: cell-based, common carp (Cyprinus carpio); details: single screening concentration per compound, vs control buffer
Method in brief: (§1)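 Transient co-transfection of HEK293T cells with a pEAK10 vector carrying the carp receptor (cloned from lip cDNA or head genomic DNA) with an N-terminal sst tag (first 45 residues of rat somatostatin receptor 3), human Gα16gust44 and mt-apoclytin-II. Cells were exposed to each bitter test compound at one fixed screening concentration. Luminescence was read as area under the curve in RLU. More than three independent experiments were run in duplicate or triplicate, with paired t-tests.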

ccT2R200-1 = ccT2R200-1 (Cyprinus carpio, UniProt A0A2Z6FB23); format: cell-based, common carp (Cyprinus carpio); details: for response of ccT2R200-1 in screening of bitter compounds: single screening concentration per compound, vs control buffer
Sequence of ccT2R200-1 (A0A2Z6FB23 1-321): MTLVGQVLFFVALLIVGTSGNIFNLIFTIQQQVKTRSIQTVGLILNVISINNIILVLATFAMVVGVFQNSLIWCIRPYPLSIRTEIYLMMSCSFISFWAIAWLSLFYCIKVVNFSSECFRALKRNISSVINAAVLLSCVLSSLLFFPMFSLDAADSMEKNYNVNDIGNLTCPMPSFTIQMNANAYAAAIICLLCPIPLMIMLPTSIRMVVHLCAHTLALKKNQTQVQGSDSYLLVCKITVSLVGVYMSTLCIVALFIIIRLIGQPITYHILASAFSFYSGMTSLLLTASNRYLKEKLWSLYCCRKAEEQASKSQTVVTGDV

ccT2R201 = ccT2R201 (Cyprinus carpio, UniProt A0A2Z6FB59); format: cell-based, common carp (Cyprinus carpio); details: for response of ccT2R201 in screening of bitter compounds: single screening concentration per compound, vs control buffer
Sequence of ccT2R201 (A0A2Z6FB59 1-327): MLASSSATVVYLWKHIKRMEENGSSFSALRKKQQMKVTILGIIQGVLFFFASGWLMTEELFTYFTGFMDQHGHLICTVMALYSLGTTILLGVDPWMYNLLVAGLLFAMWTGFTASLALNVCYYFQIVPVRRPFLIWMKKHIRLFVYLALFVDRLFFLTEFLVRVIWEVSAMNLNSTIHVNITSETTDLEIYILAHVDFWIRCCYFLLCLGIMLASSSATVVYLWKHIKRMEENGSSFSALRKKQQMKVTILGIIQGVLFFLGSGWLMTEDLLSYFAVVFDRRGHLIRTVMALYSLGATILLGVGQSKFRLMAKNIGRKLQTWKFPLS
Method in brief: as §1

ccT2R203-1 = format: cell-based, common carp (Cyprinus carpio); details: for response of ccT2R203-1 in screening of bitter compounds: single screening concentration per compound, vs control buffer
ccT2R202-2 = format: cell-based, common carp (Cyprinus carpio); details: single screening concentration per compound, vs control buffer
Method in brief: as §1

ccT2R200-2 = ccT2R200-2 (Cyprinus carpio, UniProt A0A2Z6FB19); format: cell-based, common carp (Cyprinus carpio); details: for response of ccT2R200-2 in screening of bitter compounds: single screening concentration per compound, vs control buffer
Sequence of ccT2R200-2 (A0A2Z6FB19 1-321): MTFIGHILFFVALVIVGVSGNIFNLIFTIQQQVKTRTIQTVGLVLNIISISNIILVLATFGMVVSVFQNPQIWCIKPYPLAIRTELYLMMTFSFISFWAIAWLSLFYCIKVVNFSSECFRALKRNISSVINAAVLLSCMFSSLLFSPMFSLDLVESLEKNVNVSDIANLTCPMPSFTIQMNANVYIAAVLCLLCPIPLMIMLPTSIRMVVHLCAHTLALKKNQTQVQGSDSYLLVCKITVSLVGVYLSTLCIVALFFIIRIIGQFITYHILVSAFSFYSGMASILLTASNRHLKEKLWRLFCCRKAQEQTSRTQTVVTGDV

drT2R1 = details: drT2R1, approximate, one range for four receptors; cited from earlier work
drT2R3a = details: approximate, one range for four receptors; cited from earlier work
lcT2R01 = details: lcT2R01, approximate, one range for four receptors; cited from earlier work
mfT2R1 = details: mfT2R1, approximate, one range for four receptors; cited from earlier work
drT2R4 = details: zebrafish receptor; cited from earlier work

| Compound | response of ccT2R200-1 in screening of bitter compounds (ccT2R200-1) | response of ccT2R201 in screening of bitter compounds (ccT2R201) | response of ccT2R203-1 in screening of bitter compounds (ccT2R203-1) | further results |
| --- | --- | --- | --- | --- |
| O=C1C[C@@H]2OCC=C3CN4CC[C@]56c7ccccc7N1[C@H]5[C@H]2[C@H]3C[C@H]46 [strychinine] | weakly responded | – | – | response of ccT2R202-1 in screening of bitter compounds (ccT2R202-1): weakly activated |
| OCc1ccccc1O[C@@H]1O[C@H](CO)[C@@H](O)[C@H](O)[C@H]1O [D-(−)-salicin] | – | weakly responded | – | – |
| CN(C)C=S [dimethyl-thioformamide] | weakly responded | – | weakly responded | – |
| C=C1CC[C@@H]2[C@](C)(CO)[C@H](O)CC[C@@]2(C)[C@@H]1C/C=C1/C(=O)OC[C@H]1O [andrographolide] | strongly activated | – | weakly responded | response of ccT2R202-2 in screening of bitter compounds (ccT2R202-2): weakly activated; EC50 (ccT2R200-2): 335 ± 38 µM; response of ccT2R200-2 in screening of bitter compounds (ccT2R200-2): strongly activated; EC50 (ccT2R200-1): 182 ± 7 µM |
| COc1cc2c(c(OC)c1OC)-c1ccc(OC)c(=O)cc1[C@@H](NC(C)=O)CC2 [colchicine] | – | weakly responded | – | – |
| amarogentin | strongly activated | strongly activated | – | – |
| CC[N+](CC)(CC(=O)Nc1c(C)cccc1C)Cc1ccccc1 [denatonium benzoate] | – | weakly responded | – | EC50 (drT2R1): 300 to 3000 µM; EC50 (drT2R3a): 300 to 3000 µM; EC50 (lcT2R01): 300 to 3000 µM; EC50 (ccT2R201): 44 ± 5 µM; EC50 (mfT2R1): 300 to 3000 µM |
| O=C(O)c1cc(=O)c2c(OCC(O)COc3cccc4oc(C(=O)O)cc(=O)c34)cccc2o1 [cromolyne] | weakly responded | – | – | – |
| O=C(N[C@H](CO)[C@H](O)c1ccc([N+](=O)[O-])cc1)C(Cl)Cl [chloramphenicol] | – | weakly responded | – | – |
| CC(C)[C@]12CC(=O)[C@H](C)[C@H]1C2 [α-thujon] | weakly responded | – | – | – |
| CC1=C[C@H]2[C@H]3[C@H](C(C)=C4[C@H]5OC(=O)[C@@H](C)[C@@H]5CC[C@](C)(O)[C@@H]43)[C@@]13[C@@H]2[C@@](C)(O)CC[C@H]1[C@H](C)C(=O)O[C@@H]13 [absinthin] | weakly responded | – | weakly responded | response of ccT2R200-2 in screening of bitter compounds (ccT2R200-2): weakly responded |
| CNC(N)=S [methylthiourea] | – | – | weakly responded | – |
| CCCc1cc(=O)[nH]c(=S)[nH]1 [PROP] | weakly responded | strongly activated | strongly activated | response of ccT2R200-2 in screening of bitter compounds (ccT2R200-2): strongly activated |
| C=C(C)[C@@H]1[C@H]2OC(=O)[C@@H]1[C@]1(O)C[C@H]3O[C@]34C(=O)O[C@H]2[C@]14C [picrotoxinin] | strongly activated | – | strongly activated | EC50 (ccT2R203-1; ccT2R203-1, dose-response with seven concentrations, HEK293T, luminescence AUC): 425 ± 99 µM; response of ccT2R200-2 in screening of bitter compounds (ccT2R200-2): strongly activated; response of drT2R4 (drT2R4): does not respond; EC50 (ccT2R200-1): 510 ± 26 µM |
